Drawing on ChEMBL document CHEMBL1124618, “Synthesis of the 2-chloro analogues of 3'-deoxyadenosine, 2',3'-dideoxyadenosine, and 2',3'-didehydro-2',3'-dideoxyadenosine as potential antiviral agents” (1989), this text covers Control and p24 for 4 molecules.

The species entered for test [1] is Homo sapiens. The test can be described thus: Compound was tested for its effect on the growth of human T lymphocytes (SupT1) in culture at 1 uM. The class given is functional. An outline of the steps: (§1)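 Uninfected lymphocyte lines (Raji B cells or SupT1 T cells) kept in growth medium and given drug dilutions. After 48 h, cells stained with trypan blue and counted. Viable cells (dye exclusion) expressed as percentage of untreated controls. Values from a typical experiment.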

The species entered for test [2] is Homo sapiens. Briefly: Compound was tested for its effect on the growth of human T lymphocytes (SupT1) in culture at 1000 uM. The format is functional. In a few lines:
as §1

Test [3] is filed under the species Homo sapiens. The test can be described thus: Compound was tested for its effect on the growth of human T lymphocytes (SupT1) in culture at 10 uM. The format is functional. In a few lines:
as §1

Test [4] relates to SC-1 (Mus musculus). The test can be described thus: Compound was tested for its effect on the growth of mouse fibroblasts (SC-1) in culture at 100 uM.
The species named for test [5] is Homo sapiens. The test can be described thus: Compound was tested for its effect on the growth of human B lymphocytes (Raji) in culture at 100 uM. The format is functional. In a few lines: as §1
For test [6], the species on record is Homo sapiens. The test can be described thus: Compound was tested for its effect on the growth of human T lymphocytes (SupT1) in culture at 500 uM. The format is functional. An outline of the steps:
as §1

For test [7], the species on record is Homo sapiens. Briefly: Compound was tested for its effect on the growth of human B lymphocytes (Raji) in culture at 10 uM. The format is functional. An outline of the steps:
as §1

Test [8] deals with SC-1 (Mus musculus). Briefly: Compound was tested for its effect on the growth of mouse fibroblasts (SC-1) in culture at 10 uM.
For test [9], the species on record is Homo sapiens. Briefly: Compound was tested for its effect on the growth of human B lymphocytes (Raji) in culture at 1 uM. The format is functional. An outline of the steps:
as §1

Test [10] is filed under the species Homo sapiens. The test can be described thus: Compound was tested for its effect on the growth of human B lymphocytes (Raji) in culture at 500 uM. The format is functional. An outline of the steps:
as §1

The species named for test [11] is Homo sapiens. The test can be described thus: Compound was tested for its effect on the growth of human B lymphocytes (Raji) in culture at 1000 uM. The format is functional. In a few lines: as §1
For test [12], the species on record is Homo sapiens. Briefly: Compound was tested for its effect on the growth of human T lymphocytes (SupT1) in culture at 100 uM. The format is functional. In a few lines:
as §1

The subject of test [13] is SC-1 (Mus musculus). Briefly: Compound was tested for its effect on the growth of mouse fibroblasts (SC-1) in culture at 1 uM.
The species entered for test [14] is Homo sapiens. Briefly: Compound was tested for its effect on Reverse Transcriptase (RT) production by HIV-Infected Human T4+ Lymphocytes (C8166) at 200 uM. The class given is functional.
The species entered for test [15] is Homo sapiens. The test can be described thus: Compound was tested for its effect on the growth of human T4+ lymphocytes (C8166) in culture at 10 uM. The class given is functional.
For test [16], the species on record is Homo sapiens. The test can be described thus: Compound was tested for its relative effect on p24 viral core protein production by HIV -infected human T4+ lymphocytes (C8166) at 20 uM. The class given is functional.
Test [17] is filed under the species Homo sapiens. Briefly: Compound was tested for its relative effect on p24 viral core protein production by HIV -infected human T4+ lymphocytes (C8166) at 100 uM. The format is functional.
The species entered for test [18] is Homo sapiens. The test can be described thus: Compound was tested for its relative effect on p24 viral core protein production by HIV -infected human T4+ lymphocytes (C8166) at 200 uM. The format is functional.
The species named for test [19] is Homo sapiens. The test can be described thus: Compound was tested for its effect on the growth of human T4+ lymphocytes (C8166) in culture at 500 uM. The format is functional.
The species entered for test [20] is Homo sapiens. The test can be described thus: Compound was tested for its effect on Reverse Transcriptase (RT) production by HIV-Infected Human T4+ Lymphocytes (C8166) at 100 uM. The format is functional.
The species entered for test [21] is Homo sapiens. The test can be described thus: Compound was tested for its effect on the growth of human T4+ lymphocytes (C8166) in culture at 1000 uM. The format is functional.
The species entered for test [22] is Homo sapiens. Briefly: Compound was tested for its effect on Reverse Transcriptase (RT) production by HIV-Infected Human T4+ Lymphocytes (C8166) at 2 uM. The class given is functional.
For test [23], the species on record is Homo sapiens. Briefly: Compound was tested for its effect on Reverse Transcriptase (RT) production by HIV-Infected Human T4+ Lymphocytes (C8166) at 20 uM. The format is functional.
The species entered for test [24] is Homo sapiens. Briefly: Compound was tested for its effect on the growth of human T4+ lymphocytes (C8166) in culture at 100 uM. The format is functional.
The species entered for test [25] is Homo sapiens. The test can be described thus: Compound was tested for its effect on reverse transcriptase of HIV-infected human T4+ lymphocytes (C8166) at 2 uM. The class given is functional. An outline of the steps:
(§2)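 C8166 T4+ cells (~2 × 10⁵ per well) exposed to drug dilutions, then infected with 2500 RT units of cell-free HIV HXBc2 strain; FBS heat-inactivated (55 °C, 60 min) or not. Drug-containing medium replaced every 3 days. On day 6, RT activity measured in cell supernatants and compared with untreated controls.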

For test [26], the species on record is Homo sapiens. The test can be described thus: Compound was tested for its effect on reverse transcriptase of HIV-infected human T4+ lymphocytes (C8166) at 20 uM. The format is functional. An outline of the steps: as §2

Where only a bound is given, the exact number is not on record here.

Take `Nc1nc(Cl)nc2c1ncn2C1OC(CO)CC1O` (configuration not stated): the Control is 100% in the test listed under Homo sapiens [1]; 8% in the test listed under Homo sapiens [2]; 81% in the test filed under Homo sapiens [3]; 2% in the test with SC-1 (Mus musculus) [4]; 43% in the test listed under Homo sapiens [5]; 13% in the test listed under Homo sapiens [6]. In addition, the Control in the test listed under Homo sapiens [7] is listed as 69%; in the test with SC-1 (Mus musculus) [8] it was 53%; in the test filed under Homo sapiens [9], 98%; in the test filed under Homo sapiens [10] it was 8%; in the test filed under Homo sapiens [11], 3%; in the test listed under Homo sapiens [12], 73%. In the test with SC-1 (Mus musculus) [13], this molecule came in with a Control of 82%.

As to `Nc1nc(Cl)nc2c1ncn2C1CCC(CO)O1` (configuration not stated), the Control is reported as under 1% in the test listed under Homo sapiens [14]; 94% in the test listed under Homo sapiens [15]; 37% in the test filed under Homo sapiens [19]; 3% in the test filed under Homo sapiens [20]; 0% in the test filed under Homo sapiens [21]; 100% in the test listed under Homo sapiens [22]. For the same molecule, the Control in the test listed under Homo sapiens [23] came out at 57%; in the test listed under Homo sapiens [24], 77%. Besides, the p24 in the test filed under Homo sapiens [16] amounted to 16 ng/mL; in the test listed under Homo sapiens [17], 2.2 ng/mL; in the test listed under Homo sapiens [18], 0.2 ng/mL.

With `Nc1nc(Cl)nc2c1ncn2C1C=CC(CO)O1` (configuration not stated), the Control in the test listed under Homo sapiens [25] worked out at 53%; in the test listed under Homo sapiens [26], 25%.

Consider `Nc1ncnc2c1ncn2[C@H]1CC[C@@H](CO)O1`, for which the Control in the test listed under Homo sapiens [14] was under 1%; in the test listed under Homo sapiens [15] it was 116%; in the test listed under Homo sapiens [19], 90%; in the test filed under Homo sapiens [20], under 1%; in the test listed under Homo sapiens [21] it was 91%; in the test filed under Homo sapiens [22] it was 25%. Besides, the Control in the test listed under Homo sapiens [23] was found to be 25%; in the test filed under Homo sapiens [24] it was 116%. In addition, the p24 is 28 ng/mL in the test listed under Homo sapiens [16], 1.8 ng/mL in the test listed under Homo sapiens [17] and 0.2 ng/mL in the test filed under Homo sapiens [18].
